Assay results taken from ChEMBL document CHEMBL5058577, “EUbOPEN Chemogenomics Library 2 (Multiplex)” (2022).

Tested on: Fibroblast
Experiment: Multiplex assay against human fibroblast
Type: toxicity, cell-based
Procedure, shortened: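 Compound was added to live cells that had been stained at seeding with Hoechst33342, BioTracker Green Microtubule Cytoskeleton Dye, MitoTracker Red and Annexin V Alexa Fluor 680, and imaging followed on a CQ1 microscope at 37°C and 5% CO2. CellPathfinder machine-learning gating divided cells into Hoechst high-intensity objects or normal cells, normal cells into healthy, pyknosed or fragmented nuclei, and pyknosed cells into mitotic or apoptotic. Tubulin, mitochondrial-mass and membrane-permeability phenotypes are per cents of healthy-nucleus cells.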

[1] = 12 h, 1 µM, compound concentration 1 uM, replicate 1
[2] = 12 h, 1 µM, compound concentration 1 uM, replicate 2
[3] = 12 h, 10 µM, compound concentration 10 uM, replicate 1
[4] = 12 h, 10 µM, compound concentration 10 uM, replicate 2
[5] = 24 h, 1 µM, compound concentration 1 uM, replicate 1
[6] = 24 h, 1 µM, compound concentration 1 uM, replicate 2
[7] = 24 h, 10 µM, compound concentration 10 uM, replicate 1
[8] = 24 h, 10 µM, compound concentration 10 uM, replicate 2
[9] = 48 h, 1 µM, compound concentration 1 uM, replicate 1
[10] = 48 h, 1 µM, compound concentration 1 uM, replicate 2
[11] = 48 h, 10 µM, compound concentration 10 uM, replicate 1
[12] = 48 h, 10 µM, compound concentration 10 uM, replicate 2

## O=C(O)Cc1ccccc1Nc1c(Cl)cccc1Cl [DICLOFENAC]
[1]
  Population Apoptotic (%): 43%
  Population Fragmented Nuclei (%): 14%
  Population Healthy Nuclei (%): 67%
  Population Hoechst High Intensity Objects (%): 0%
  Population Membrane Permeable-Phenotype (%): 1%
  Population Mitochondria Different-Phenotype (%): 6%
  Population Mitotic Cells (%): 56%
  Population Normal (%): 99%
  Population Pyknosed Nuclei (%): 17%
  Population Tubulin-Different-Phenotype (%): 25%
[2]
  Population Apoptotic (%): 33%
  Population Fragmented Nuclei (%): 25%
  Population Healthy Nuclei (%): 49%
  Population Hoechst High Intensity Objects (%): 2%
  Population Membrane Permeable-Phenotype (%): 7%
  Population Mitotic Cells (%): 66%
  Population Normal (%): 97%
  Population Pyknosed Nuclei (%): 25%
  Population Tubulin-Different-Phenotype (%): 49%
[3]
  Population Apoptotic (%): 32%
  Population Fragmented Nuclei (%): 14%
  Population Healthy Nuclei (%): 68%
  Population Hoechst High Intensity Objects (%): 0%
  Population Membrane Permeable-Phenotype (%): 0%
  Population Mitochondria Different-Phenotype (%): 5%
  Population Mitotic Cells (%): 68%
  Population Normal (%): 99%
  Population Pyknosed Nuclei (%): 17%
  Population Tubulin-Different-Phenotype (%): 24%
[4]
  Population Apoptotic (%): 38%
  Population Fragmented Nuclei (%): 36%
  Population Healthy Nuclei (%): 46%
  Population Hoechst High Intensity Objects (%): 6%
  Population Membrane Permeable-Phenotype (%): 16%
  Population Mitochondria Different-Phenotype (%): 8%
  Population Mitotic Cells (%): 61%
  Population Normal (%): 93%
  Population Tubulin-Different-Phenotype (%): 54%
[5]
  Population Apoptotic (%): 52%
  Population Fragmented Nuclei (%): 15%
  Population Healthy Nuclei (%): 66%
  Population Hoechst High Intensity Objects (%): 2%
  Population Membrane Permeable-Phenotype (%): 0%
  Population Mitochondria Different-Phenotype (%): 4%
  Population Mitotic Cells (%): 47%
  Population Normal (%): 97%
  Population Pyknosed Nuclei (%): 17%
  Population Tubulin-Different-Phenotype (%): 29%
[6]
  Population Apoptotic (%): 35%
  Population Fragmented Nuclei (%): 28%
  Population Healthy Nuclei (%): 49%
  Population Hoechst High Intensity Objects (%): 3%
  Population Membrane Permeable-Phenotype (%): 12%
  Population Mitochondria Different-Phenotype (%): 6%
  Population Mitotic Cells (%): 64%
  Population Normal (%): 96%
  Population Pyknosed Nuclei (%): 21%
  Population Tubulin-Different-Phenotype (%): 50%
[7]
  Population Apoptotic (%): 30%
  Population Fragmented Nuclei (%): 16%
  Population Healthy Nuclei (%): 68%
  Population Hoechst High Intensity Objects (%): 5%
  Population Membrane Permeable-Phenotype (%): 0%
  Population Mitochondria Different-Phenotype (%): 5%
  Population Mitotic Cells (%): 69%
  Population Normal (%): 94%
  Population Pyknosed Nuclei (%): 15%
  Population Tubulin-Different-Phenotype (%): 19%
[8]
  Population Apoptotic (%): 50%
  Population Fragmented Nuclei (%): 31%
  Population Healthy Nuclei (%): 50%
  Population Hoechst High Intensity Objects (%): 2%
  Population Membrane Permeable-Phenotype (%): 8%
  Population Mitochondria Different-Phenotype (%): 10%
  Population Mitotic Cells (%): 50%
  Population Normal (%): 97%
  Population Pyknosed Nuclei (%): 18%
  Population Tubulin-Different-Phenotype (%): 55%
[9]
  Population Apoptotic (%): 85%
  Population Fragmented Nuclei (%): 21%
  Population Healthy Nuclei (%): 61%
  Population Hoechst High Intensity Objects (%): 3%
  Population Membrane Permeable-Phenotype (%): 4%
  Population Mitochondria Different-Phenotype (%): 4%
  Population Mitotic Cells (%): 15%
  Population Normal (%): 96%
  Population Pyknosed Nuclei (%): 16%
  Population Tubulin-Different-Phenotype (%): 24%
[10]
  Population Apoptotic (%): 57%
  Population Fragmented Nuclei (%): 36%
  Population Healthy Nuclei (%): 53%
  Population Hoechst High Intensity Objects (%): 5%
  Population Mitotic Cells (%): 42%
  Population Normal (%): 94%
  Population Pyknosed Nuclei (%): 10%
  Population Tubulin-Different-Phenotype (%): 44%
[11]
  Population Apoptotic (%): 73%
  Population Fragmented Nuclei (%): 22%
  Population Healthy Nuclei (%): 65%
  Population Hoechst High Intensity Objects (%): 3%
  Population Membrane Permeable-Phenotype (%): 0%
  Population Mitochondria Different-Phenotype (%): 3%
  Population Mitotic Cells (%): 26%
  Population Normal (%): 96%
  Population Pyknosed Nuclei (%): 12%
  Population Tubulin-Different-Phenotype (%): 28%
[12]
  Population Apoptotic (%): 30%
  Population Fragmented Nuclei (%): 35%
  Population Healthy Nuclei (%): 50%
  Population Membrane Permeable-Phenotype (%): 4%
  Population Mitochondria Different-Phenotype (%): 6%
  Population Mitotic Cells (%): 69%
  Population Pyknosed Nuclei (%): 14%
  Population Tubulin-Different-Phenotype (%): 53%

## CNC[C@H](O)c1ccc(O)c(O)c1 [EPINEPHRINE]
[1]
  Population Apoptotic (%): 36%
  Population Fragmented Nuclei (%): 17%
  Population Healthy Nuclei (%): 66%
  Population Hoechst High Intensity Objects (%): 1%
  Population Membrane Permeable-Phenotype (%): 1%
  Population Mitochondria Different-Phenotype (%): 3%
  Population Mitotic Cells (%): 63%
  Population Normal (%): 98%
  Population Pyknosed Nuclei (%): 16%
  Population Tubulin-Different-Phenotype (%): 15%
[2]
  Population Apoptotic (%): 40%
  Population Fragmented Nuclei (%): 38%
  Population Healthy Nuclei (%): 44%
  Population Membrane Permeable-Phenotype (%): 13%
  Population Mitochondria Different-Phenotype (%): 7%
  Population Mitotic Cells (%): 60%
  Population Pyknosed Nuclei (%): 17%
  Population Tubulin-Different-Phenotype (%): 42%
[3]
  Population Apoptotic (%): 40%
  Population Fragmented Nuclei (%): 18%
  Population Healthy Nuclei (%): 61%
  Population Hoechst High Intensity Objects (%): 3%
  Population Membrane Permeable-Phenotype (%): 1%
  Population Mitochondria Different-Phenotype (%): 6%
  Population Mitotic Cells (%): 60%
  Population Normal (%): 96%
  Population Pyknosed Nuclei (%): 20%
  Population Tubulin-Different-Phenotype (%): 23%
[4]
  Population Apoptotic (%): 32%
  Population Fragmented Nuclei (%): 39%
  Population Healthy Nuclei (%): 37%
  Population Hoechst High Intensity Objects (%): 7%
  Population Membrane Permeable-Phenotype (%): 12%
  Population Mitochondria Different-Phenotype (%): 8%
  Population Mitotic Cells (%): 67%
  Population Normal (%): 92%
  Population Pyknosed Nuclei (%): 23%
  Population Tubulin-Different-Phenotype (%): 55%
[5]
  Population Apoptotic (%): 54%
  Population Fragmented Nuclei (%): 12%
  Population Healthy Nuclei (%): 70%
  Population Hoechst High Intensity Objects (%): 0%
  Population Membrane Permeable-Phenotype (%): 0%
  Population Mitochondria Different-Phenotype (%): 3%
  Population Mitotic Cells (%): 45%
  Population Normal (%): 99%
  Population Pyknosed Nuclei (%): 16%
  Population Tubulin-Different-Phenotype (%): 11%
[6]
  Population Apoptotic (%): 23%
  Population Fragmented Nuclei (%): 38%
  Population Healthy Nuclei (%): 47%
  Population Hoechst High Intensity Objects (%): 3%
  Population Membrane Permeable-Phenotype (%): 12%
  Population Mitochondria Different-Phenotype (%): 6%
  Population Mitotic Cells (%): 76%
  Population Normal (%): 96%
  Population Pyknosed Nuclei (%): 14%
  Population Tubulin-Different-Phenotype (%): 32%
[7]
  Population Apoptotic (%): 65%
  Population Fragmented Nuclei (%): 16%
  Population Healthy Nuclei (%): 60%
  Population Hoechst High Intensity Objects (%): 3%
  Population Membrane Permeable-Phenotype (%): 0%
  Population Mitochondria Different-Phenotype (%): 5%
  Population Mitotic Cells (%): 34%
  Population Normal (%): 96%
  Population Pyknosed Nuclei (%): 23%
  Population Tubulin-Different-Phenotype (%): 21%
[8]
  Population Apoptotic (%): 38%
  Population Fragmented Nuclei (%): 39%
  Population Healthy Nuclei (%): 44%
  Population Membrane Permeable-Phenotype (%): 12%
  Population Mitochondria Different-Phenotype (%): 4%
  Population Mitotic Cells (%): 61%
  Population Pyknosed Nuclei (%): 15%
  Population Tubulin-Different-Phenotype (%): 51%
[9]
  Population Apoptotic (%): 50%
  Population Fragmented Nuclei (%): 17%
  Population Healthy Nuclei (%): 67%
  Population Hoechst High Intensity Objects (%): 1%
  Population Membrane Permeable-Phenotype (%): 0%
  Population Mitochondria Different-Phenotype (%): 6%
  Population Mitotic Cells (%): 50%
  Population Normal (%): 98%
  Population Pyknosed Nuclei (%): 15%
  Population Tubulin-Different-Phenotype (%): 23%
[10]
  Population Apoptotic (%): 38%
  Population Fragmented Nuclei (%): 41%
  Population Healthy Nuclei (%): 48%
  Population Membrane Permeable-Phenotype (%): 6%
  Population Mitochondria Different-Phenotype (%): 5%
  Population Mitotic Cells (%): 61%
  Population Pyknosed Nuclei (%): 10%
  Population Tubulin-Different-Phenotype (%): 45%
[11]
  Population Apoptotic (%): 77%
  Population Fragmented Nuclei (%): 20%
  Population Healthy Nuclei (%): 65%
  Population Hoechst High Intensity Objects (%): 2%
  Population Membrane Permeable-Phenotype (%): 2%
  Population Mitochondria Different-Phenotype (%): 4%
  Population Mitotic Cells (%): 22%
  Population Normal (%): 97%
  Population Pyknosed Nuclei (%): 13%
  Population Tubulin-Different-Phenotype (%): 32%
[12]
  Population Apoptotic (%): 37%
  Population Fragmented Nuclei (%): 50%
  Population Healthy Nuclei (%): 44%
  Population Hoechst High Intensity Objects (%): 3%
  Population Membrane Permeable-Phenotype (%): 6%
  Population Mitochondria Different-Phenotype (%): 3%
  Population Mitotic Cells (%): 62%
  Population Normal (%): 96%
  Population Pyknosed Nuclei (%): 5%
  Population Tubulin-Different-Phenotype (%): 46%
